Hits are enriched below; roughly 3.5% of the tested compounds scored in any of these assays.
Pf gametocyte = late stage P. falciparum gametocyte viability inhibitors, primary screen, ATP luminescence, HTS | inhibition, % at 10.9 µM | P. falciparum stage V gametocytes, 24 h | hit rate 0.065% among 150,000 | AID 743093, 2013;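 active = inhibition above the mean plus 3 SD of compounds within the control limits, set per campaign, cut at about 38% in these data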;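 note: 0% = DMSO wells and 100% = medium only without gametocytes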
APP 5'UTR act = activators of APP 5'UTR luciferase reporter, primary screen, SH-SY5Y cells; SH-SY5Y APP 5'UTR luciferase reporter, luminescence; zero percent = DMSO vehicle wells; activation, % at 2 µM; hit rate 1% among 190,000; AID 1276, 2008;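 active = activation above a set limit, based on mean plus 3 SD of controls, cut at about 140% in these data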
FLuc inh counter = firefly luciferase enzyme inhibitors, primary screen, artefact control for luciferase-based inhibitor screens, biochemical, luminescence, ATPLite. 10 min. hit rate 1.5% among 200,000. Luciferin 4-monooxygenase (Photinus pyralis), P08659. inhibition, % at 10 µM. AID 1006, 2008;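 active = inhibition above about 50% when tested at 10 µM, limit read from the data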
Target sequence (P08659 whole entry, looked up): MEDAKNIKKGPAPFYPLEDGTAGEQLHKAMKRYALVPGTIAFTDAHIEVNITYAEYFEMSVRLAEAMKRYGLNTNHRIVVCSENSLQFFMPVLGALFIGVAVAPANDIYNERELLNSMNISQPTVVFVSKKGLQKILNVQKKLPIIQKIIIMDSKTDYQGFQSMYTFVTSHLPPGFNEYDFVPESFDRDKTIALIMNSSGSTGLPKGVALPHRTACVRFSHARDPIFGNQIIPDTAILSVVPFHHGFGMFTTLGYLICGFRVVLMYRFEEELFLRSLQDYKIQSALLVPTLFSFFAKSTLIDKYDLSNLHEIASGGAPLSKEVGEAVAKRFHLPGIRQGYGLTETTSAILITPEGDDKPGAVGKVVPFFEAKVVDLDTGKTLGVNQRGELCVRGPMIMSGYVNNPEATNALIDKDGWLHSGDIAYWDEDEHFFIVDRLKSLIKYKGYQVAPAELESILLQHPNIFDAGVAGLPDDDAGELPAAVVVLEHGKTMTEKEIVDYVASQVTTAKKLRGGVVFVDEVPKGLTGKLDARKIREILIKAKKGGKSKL
STAT1 act = STAT1 signaling activators, primary screen, cell-based, HTS, luciferase reporter; NIH 3T3 STAT1-luciferase reporter, IFN-gamma, luminescence; 100% = IFN-gamma alone, no compound; activation (% of control), % at 5.5 µM; hit rate 2.6% among 200,000;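 active = activation above the screen-wide mean activation plus 3 SD, cut at about 130% in these data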;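 note: raw ratio to IFN-gamma control signal so 100% means no change and 0% no light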
FLuc stim CS = FLuc activators, initial screening, artefact control for FLuc-dependent activation tests, biochemical, ATPlite luminescence | Luciferin 4-monooxygenase (Photinus pyralis), P08659 | ATPlite luciferase biochemical, 10 min; 0 = ATP-free wells, 1 = DMSO control | activation factor at 10 µM | 200,000 tested, under 10 active | AID 1027, 2008;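 active = luciferase activation factor, scaled between plate controls, of at least 2 with compound at 10 µM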
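System: luciferase plus luciferin reagent, cell-free; medium: PBS as buffer for the ATP substrate; dosing: test compounds dosed from 2 mM stocks in 100% DMSO; timing: 10 min post-reagent at room temperature; measured by: luminescence measurement of luciferase light output; evaluation: luciferase activation, seen as luminescence increase over controls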
NF-kB neuron act = activators of NF-kB expression in neurons, primary screen, cell-based, HTS; human neuronal cells, NF-kB reporter expression; stronger effect = higher value; fold change at 12.5 µM; hit rate 1.6% among 190,000; AID 1239, 2008; in the data active = fold change above about 3.3
Numbers without * were called inactive; nt = no result given.

SMILES	Pf gametocyte	APP 5'UTR act	FLuc inh counter	STAT1 act	FLuc stim CS	NF-kB neuron act
Cc1ccccc1OCC(=O)Nc1ccc2c(c1)OCO2	10.7	26.6	19.6	110.3	0.8	1.66
O=C(/C=C/c1ccco1)Nc1ccc(-c2nc3ccccc3[nH]2)cc1	17.4	-86.0	-2.8	103.6	1	1.51
CCCC(=O)Nc1sc(-c2ccccc2)c(-c2ccccc2)c1C(=O)O	-1.2	nt	nt	nt	nt	nt
COc1ccc(-c2cn3cc(C)ccc3n2)cc1F	5.5	146.6*	93.4*	40.5	0.1	2.44
Cc1nc2cc(-c3ccccc3)sc2c(=O)n1N	24.9	-26.2	88.8*	20.9	0.1	0.83
O=C(/C(=C/c1ccc(Cl)cc1)c1nc2ccccc2[nH]1)c1ccccc1	nt	84.3	1.4	103.6	1	7.98*
COC(=O)c1oc2ccc(OC)cc2c1N	-20.5	21.5	37.7	108.0	0.6	1.72
O=C(N/N=C/c1ccccc1Cl)c1cccc(F)c1	nt	70.5	45.4	148.5*	0.5	2.1
Cc1cc(NC(=O)CSc2nnc(-c3ccco3)o2)no1	nt	19.4	-6.7	97.8	1.1	1.22
COc1ccccc1NC(=O)Nc1nnc(C(C)C)s1	1.1	43.1	2.6	139.9*	1	1.66
Cn1c(/C=N/Nc2nc3ccccc3[nH]2)nc2ccccc21	8.6	34.8	82.8*	116.0	0.2	1.2
COc1ccc2nc(N=Nc3ccc(N(C)C)cc3)sc2c1	-14.9	112.6	94.7*	52.6	0.1	1.52
COc1ccc(CC(=O)Nc2ccc(-c3cn4ccccc4n3)cc2)cc1OC	nt	7.0	17.8	110.8	0.8	1.37
CCCNC(=O)CNC(=O)c1ccc(C#N)cc1	-15.4	nt	nt	nt	nt	nt
CC(=O)c1c(C)[nH]c(C(=O)Nc2ccc(C)cn2)c1C	nt	58.1	87.6*	64.3	0.1	1.43
CCSc1nnc(NC(=O)c2ccccc2C)s1	-6.7	56.0	10.3	137.5*	0.9	2.38
Oc1ccc(/C=N/Nc2nccnc2Cl)c(O)c1	-60.9	nt	15.2	93.8	0.8	1.19
NC(=O)c1ccsc1NC(=O)c1cccs1	nt	14.8	nt	123.9	nt	nt
COc1ccc(NC(=O)/C=C/c2ccc3c(c2)OCO3)cc1	20.2	72.6	48.9	130.9*	0.5	3.22
O=C(Nc1nnc(-c2cccs2)s1)c1cccc(F)c1	8.1	93.0	7.0	134.5*	0.9	2.42
COC(=O)CSc1ccc(-c2nc3ccc(C)cc3[nH]2)cn1	nt	9.6	61.3*	99.8	0.4	0.46
Cn1c(-c2ccccc2)cc2c3no[n+]([O-])c3ccc21	nt	-0.2	-3.9	130.5*	1	1.46
Nc1ccc2nc(NC(=O)C3CCCCC3)sc2c1	13.0	121.0	37.8	145.6*	0.6	4.83*
Cc1nn(C)c(C(=O)NCc2ccc(Cl)cc2)c1Cl	18.0	-6.7	-8.7	77.5	1.1	0.81
COc1cccc(Nc2nc(N)nc(-c3oc4ccccc4c3C)n2)c1	nt	-75.9	-4.3	134.0*	1	1.3
SMILES	Pf gametocyte	APP 5'UTR act	FLuc inh counter	STAT1 act	FLuc stim CS	NF-kB neuron act
COc1ccccc1C(=O)COC(=O)c1ccccc1O	-45.7	20.1	3.7	102.7	1	1.06
CC(C)OCCCNC(=O)C(NS(=O)(=O)c1ccc2c(c1)c(=O)n(C)c(=O)n2C)c1ccccc1 (centres undefined)	nt	1.5	-0.2	100.6	1	1.03
COc1ccc(/C=N/NC(=O)C(N)=O)c(OC)c1OC	nt	-16.0	-1.1	98.2	1	1.17
O=C(Nc1ccccc1C(=O)N/N=C/c1ccncc1)c1ccccc1	nt	16.2	96.5*	50.2	0	1.34
COc1ccc(OC)c(NC(=O)c2nc3ccccc3s2)c1	-1.5	39.4	0.9	120.8	1	0.9
COc1ccc(Nc2ncc3c(n2)CC(c2ccccc2)CC3=O)cc1 (centres undefined)	nt	-6.9	-11.0	104.0	1.1	1.09
C(=N\N(c1ccccc1)c1ccccc1)/c1ccc2c(c1)OCO2	nt	-14.0	-9.8	105.6	1.1	1.05
NC(=O)COC(=O)c1cc(=O)[nH]c2ccccc12	18.3	nt	nt	nt	nt	nt
COc1ccc(O)c(C(=O)CC(=O)c2ccc(F)cc2)c1	nt	149.3*	20.6	110.2	0.8	2.29
Cc1csc2nc(CSc3nc4ccccc4o3)c(Br)n12	nt	132.3	6.1	145.5*	0.9	2.75
Oc1ccccc1OCc1nc2ccccc2s1	-13.9	153.9*	17.9	106.7	0.8	3.43*
CN(C)c1cc[n+](CC(=O)c2ccc(OC(F)F)cc2)cc1	13.2	nt	nt	nt	nt	nt
O=C1c2ccccc2C(=O)C1c1ccc(O)cc1	1.4	47.7	35.4	97.9	0.6	3.78*
CCOc1nc(SCCOc2ccccc2)nc(N(C)C)n1	nt	23.4	-10.8	107.9	1.1	1.26
CC1(C)CC(=O)C(C(C2=C(O)CC(C)(C)CC2=O)c2ccc(Br)s2)C(=O)C1 (centres undefined)	16.1	nt	5.0	99.4	0.9	0.78
CN(c1ccc(C(=O)NCCSC(C)(C)C)cc1)S(=O)(=O)c1ccccc1	-7.7	18.9	-9.0	99.0	1.1	1.08
C/C(CC(=O)Nc1ccc2c(c1)OCCO2)=N\NC(=O)c1ccccn1	18.2	136.1*	0.5	128.0	1	1.07
Cc1ccc(S(=O)(=O)N(C)CC(=O)OCC(=O)NC(c2ccccc2)c2ccccc2)cc1	13.0	19.3	-2.3	102.2	1	1.12
Cc1csc(SCC(=O)Nc2ccc3c(c2)OCCO3)n1	-6.7	36.8	36.7	132.2*	0.6	1.65
CC1CC(C)CN(CCC(=O)Nc2ccc(Br)cc2)C1 (centres undefined)	-10.7	nt	nt	nt	nt	nt
Cc1ccc(NC(=S)NNC(=O)c2c(Cl)c(C)nn2C)cc1	-15.5	14.7	-3.7	99.9	1	0.93
CC(=O)Nc1ccccc1OCC(=O)c1ccc2c(c1)OCO2	18.9	123.2	-1.8	134.7*	1	1.36
CC(=O)Nc1cccc(NC(=O)C(F)(F)F)c1	nt	-3.8	0.8	98.0	1	0.95
COc1cc(OC)cc(C(=O)NC(=S)Nc2nc(-c3cc4ccccc4o3)cs2)c1	-0.5	nt	nt	nt	nt	nt
CCOC(=O)Cc1csc(/N=C/c2c(O)n(-c3ccccc3C(F)(F)F)c(=O)c3ccccc23)n1	2.1	-16.7	-1.7	95.7	1	1.15
COc1cccc(C(=O)Nc2nc3c(s2)CN(C)CC3)c1	1.9	59.9	56.1*	117.6	0.4	1.79
